Data published in ChEMBL document CHEMBL4680218, “Design and synthesis of tripeptidyl furylketones as selective inhibitors against the β5 subunit of human 20S proteasome” (Eur J Med Chem, 2020).
Calls of active or inactive are those of the source.

Columns and labels:
[1] = biological target: T1, Proteasome Macropain subunit MB1 (Homo sapiens) (UniProt P28074); test: Inhibition of chymotrypsin-like activity of human 20S proteasome beta5 subunit at 50 uM using Suc-LLVY-Glo as substrate incubated for 2 hrs followed by substrate addition and measured for 10 mins by bioluminescent assay relative to control; details: time 130.0 min
T1 sequence (whole entry): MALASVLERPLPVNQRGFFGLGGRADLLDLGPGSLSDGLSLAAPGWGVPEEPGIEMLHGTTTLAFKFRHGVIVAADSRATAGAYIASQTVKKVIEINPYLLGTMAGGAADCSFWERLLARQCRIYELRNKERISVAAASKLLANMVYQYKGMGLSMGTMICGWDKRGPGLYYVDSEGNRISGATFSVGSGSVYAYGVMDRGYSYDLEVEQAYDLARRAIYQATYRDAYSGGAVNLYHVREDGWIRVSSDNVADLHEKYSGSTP
Procedure, shortened: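 Human constitutive 20S proteasome (1 µg/mL) was incubated with compound for 2 h at 25 °C in 10 mM HEPES pH 7.6 with 1% DMSO final. Suc-LLVY-Glo substrate was then added, and luminescence was read over 10 min. Inhibition rate was calculated against the uninhibited signal.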

[2] = biological target: T2, Proteasome Macropain subunit MB1 (Homo sapiens, UniProt P28074); test: Inhibition of chymotrypsin-like activity of human 20S proteasome beta5 subunit using Suc-LLVY-Glo as substrate incubated for 2 hrs followed by substrate addition and measured for 10 mins by bioluminescent assay
T2 sequence (P28074 whole entry): T1 sequence (whole entry)
Procedure, shortened: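 Human constitutive 20S proteasome (1 μg/mL) was combined with compound serially diluted in 10 mM HEPES pH 7.6, with final DMSO 1% (v/v). After 2 h at 25 °C, Suc-LLVY-Glo (CT-L), Z-LRR-Glo (T-L) or Z-nLPnLD-Glo (C-L) reagent was added. Luminescence was read over 10 min, and IC50 was taken from inhibition rates.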

[3] = biological target: T1, Proteasome Macropain subunit MB1 (Homo sapiens); test: (§1) Reversible inhibition of human 20S proteasome beta5 subunit assessed as residual enzyme activity using Suc-LLVY-Glo as substrate preincubated for 2 hrs followed by compound washout and further incubated for 4 hrs followed by substrate addition and measured after 10 mins by bioluminescent assay relative to control
Procedure, shortened: (§2)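 Human 20S proteasome (8 μg/mL) was pre-incubated with inhibitor for 2 h at 25 °C. Samples were then washed five times in assay buffer on 100 kDa cut-off centrifugal filters (14,000 g, 5 min each) and recovered. After a further 4 h at 25 °C, Suc-LLVY-Glo was added and luminescence was read after 10 min. Unwashed samples held an extra 4 h served as the standard.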

[4] = biological target: T1, Proteasome Macropain subunit MB1 (Homo sapiens); test: as §1, with “Irreversible” for “Reversible”; procedure, shortened: as §2
[5] = Cmax in Sprague-Dawley rat at 4 mg/kg, iv measured up to 48 hrs by LC-MS/MS analysis; assay type: ADME, organism-based; set-up: route intravenous, dose 4 mg/kg, time <=48; details: in vivo
[6] = Half life in Sprague-Dawley rat at 4 mg/kg, iv measured up to 48 hrs by LC-MS/MS analysis; details: in vivo
[7] = Clearance in Sprague-Dawley rat at 4 mg/kg, iv measured up to 48 hrs by LC-MS/MS analysis; details: in vivo
[8] = Volume of distribution at steady state in Sprague-Dawley rat at 4 mg/kg, iv measured up to 48 hrs by LC-MS/MS analysis; details: in vivo
HCT-116 = test: Antitumour activity against human HCT-116 cells xenografted in BALB/c athymic nude mouse assessed as reduction in tumour growth at 5 mg/kg, iv administered twice a week for 28 days by caliper analysis; assay type: functional, organism-based; details: time 28.0 day
Procedure, shortened: (§3)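 Male nude mice had 1 × 10^7 HCT-116 cells in serum-free RPMI 1640 implanted subcutaneously in the right flank. At ~300 mm³ (about day 10) they were randomized, n=3/group. Dosing was by tail vein twice weekly (D1/D4) for four weeks: 10 mg/kg in 8% ethanol/2% Tween 80/90% water, or 5 mg/kg in 10% sulfobutylether-β-cyclodextrin, 10 mmol/L citrate pH 3.5. Caliper volume (length × width²)/2 and body weight were measured twice weekly.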

[9] = Toxicity in BALB/c athymic nude mouse xenografted with human HCT-116 cells assessed as reduction in body weight at 5 mg/kg, iv administered twice a week for 28 days; assay type: organism-based; details: in vivo, 672 h, time 28 day; procedure, shortened: as §3
[10] = biological target: T1, Proteasome Macropain subunit MB1 (Homo sapiens); test: Covalent binding affinity to human 20S proteasome beta5 subunit assessed as compound-tryptic digest TTTLAFKFR peptide adduct formation at 10 uM incubated for 2 hrs measured after overnight incubation with trypsin by LC-MS/MS analysis
Procedure, shortened: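 Purified human 20S proteasome (4 nM) was incubated with 10 μM inhibitor for 2 h at room temperature, then quenched and denatured with acetonitrile. Trypsin (1:50) digestion ran overnight at 37 °C, followed by C18 desalting. Nano-LC-MS/MS used a 0.1% formic acid water/acetonitrile gradient. Adducts were searched against UniProt at ±10 ppm precursor and ±0.02 Da fragment tolerance, allowing 2 missed cleavages.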

in vivo = details: Sprague-Dawley, rat, iv, 4 mg/kg

SMILES | inhibition [1] [%] | IC50 [2] [µM] | also measured
CC(C)C[C@H](NC(=O)[C@H](C)NC(=O)[C@H](Cc1ccccc1)NC(=O)OCc1ccccc1)C(=O)c1ccco1 | > 50 | > 50 | 
CC(C)C[C@H](NC(=O)[C@H](Cc1ccccc1)NC(=O)c1cnccn1)B(O)O |  |  | Activity [3]: 80%
CC(C)C[C@H](NC(=O)[C@H](C)NC(=O)[C@H](Cc1ccccc1)NC(=O)OC(C)(C)C)C(=O)c1ccco1 | > 50 | 45.6 | 
COC[C@H](NC(=O)[C@H](Cc1ccccc1)NC(=O)OC(C)(C)C)C(=O)N[C@@H](CC(C)C)C(=O)c1ccco1 | > 50 | 14.3 | 
COc1ccc(C[C@H](NC(=O)OC(C)(C)C)C(=O)N[C@@H](Cc2ccc(Cl)cc2)C(=O)N[C@@H](CC(C)C)C(=O)c2ccco2)cc1 | > 50 | 50 | 
CC(=O)N[C@@H](Cc1ccccc1)C(=O)N[C@@H](Cc1ccc(O)cc1)C(=O)N[C@@H](CC(C)C)C(=O)c1ccco1 | > 50 | 13.9 | 
CC(C)C[C@H](NC(=O)[C@H](CCc1ccccc1)NC(=O)CN1CCOCC1)C(=O)N[C@@H](Cc1ccccc1)C(=O)N[C@@H](CC(C)C)C(=O)[C@@]1(C)CO1 [CARFILZOMIB] |  |  | Activity [4]: 10%; Cmax [5]: 27800 ng/mL; half-life at 48 h [6]: 17 min; clearance at 48 h [7]: 195 mL/min/kg; Vd at 48 h [8]: 0.3 L/kg; Activity (HCT-116): Active; Activity [9]: Non-Toxic; Activity [10]: Active; AUC(0-t) at 48 h (in vivo): 343 ng·h/mL

The remaining compounds from weak to strong by IC50 [2], led by results:

inhibition [1] [%] | IC50 [2] [µM] | SMILES | also measured
> 50 | 8.25 | COc1ccc(C[C@H](NC(=O)c2cnccn2)C(=O)N[C@@H](Cc2ccc(O)cc2)C(=O)N[C@@H](CC(C)C)C(=O)c2ccco2)cc1 | 
> 50 | 7.26 | CC(C)C[C@H](NC(=O)[C@H](Cc1ccc(O)cc1)NC(=O)[C@H](Cc1ccc(Cl)cc1)NC(=O)OC(C)(C)C)C(=O)c1ccco1 | 
> 50 | 6.3 | Cc1ccc(S(=O)(=O)N[C@@H](CC(=O)NCCC(C)C)C(=O)N[C@@H](C)C(=O)N[C@@H](CC(C)C)C(=O)c2ccco2)cc1 | 
> 50 | 5.63 | Cc1ccc(S(=O)(=O)N[C@@H](CC(=O)NCC(C)(C)C)C(=O)N[C@@H](C)C(=O)N[C@@H](CC(C)C)C(=O)c2ccco2)cc1 | 
> 50 | 4.56 | CC(C)C[C@H](NC(=O)[C@H](Cc1ccc(O)cc1)NC(=O)[C@H](Cc1ccc(O)cc1)NC(=O)c1ccc(CO)cc1)C(=O)c1ccco1 | 
> 50 | 4.16 | COC[C@H](NC(=O)[C@H](Cc1ccccc1)NC(=O)OCc1ccccc1)C(=O)N[C@@H](CC(C)C)C(=O)c1ccco1 | 
